From PubChem
OX1R antag-1: OX1R (HCRTR1) antagonists, primary screen, fluorescence, CHO/OX1R cells, Fluo-8 calcium, orexin A | inhibition, % at 5 µM | Fluo-8 calcium fluorescence | actives 0.43% (n = 330,000) | Orexin/Hypocretin receptor type 1 (Homo sapiens), O43613 | AID 434989, 2010;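 active = inhibition above its plate's threshold, mean inhibition of all tested compounds on the plate plus 3 SD, cut at about 37% in these data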;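 also: 0% = orexin A challenge wells and 100% = SB-334867-A antagonist wells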
TRPML3 ag: human TRPML3 channel agonists, primary screen, cell-based, HEK293 TRPML3-YFP, Fluo-8 calcium fluorescence, 3 µM; 100% = the carbachol control signal; activation, % at 3 µM; actives 0.29% (n = 220,000); AID 1448, 2008;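 active = activation above its plate's cutoff, the mean activation of the plate's test wells plus 3 SD, cut at about 12% in these data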;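 also: 0% = DMSO only wells and 100% = carbachol wells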
Target sequence (Q8TDD5 whole entry, looked up): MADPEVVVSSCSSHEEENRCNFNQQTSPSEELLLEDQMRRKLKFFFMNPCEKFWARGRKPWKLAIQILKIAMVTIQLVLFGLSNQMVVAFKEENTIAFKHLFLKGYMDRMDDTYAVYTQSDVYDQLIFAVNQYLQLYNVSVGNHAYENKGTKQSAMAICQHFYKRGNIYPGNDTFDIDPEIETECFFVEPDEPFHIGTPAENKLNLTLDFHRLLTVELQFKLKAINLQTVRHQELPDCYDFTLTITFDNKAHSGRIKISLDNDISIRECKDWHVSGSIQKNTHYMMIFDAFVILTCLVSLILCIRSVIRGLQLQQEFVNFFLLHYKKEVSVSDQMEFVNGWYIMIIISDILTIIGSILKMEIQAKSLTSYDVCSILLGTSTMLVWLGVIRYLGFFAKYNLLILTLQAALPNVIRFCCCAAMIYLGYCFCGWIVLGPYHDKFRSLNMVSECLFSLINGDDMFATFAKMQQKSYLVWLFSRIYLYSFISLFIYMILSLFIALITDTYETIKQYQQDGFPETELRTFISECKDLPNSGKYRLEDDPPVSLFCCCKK
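Test system: HEK293 cells stably carrying human TRPML3-YFP; Doses: single dose, 3 µM final nominal compound, 0.3% DMSO final; Schedule: dye loading 1 h 37 °C then 30 min ambient, 125 s read; Technique: Fluo-8 calcium fluorescence; Benchmarks: high control carbachol 87 µM, low control DMSO.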
zfTRPN1 agonist: zebrafish TRPN1 channel agonists, primary screen, cell-based, HEK293, calcium fluorescence. HEK293 zebrafish TRPN1-YFP, Fluo-8 calcium fluorescence; 100% = response to 87 µM carbachol. activation, % at 3 µM. actives 0.18% (n = 220,000). AID 1424, 2008;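 active = activation above its plate's cutoff, the mean activation of test wells on that plate plus 3 SD, cut at about 19% in these data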;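 also: 0% = DMSO alone and 100% = 87 µM carbachol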
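Material: zebrafish TRPN1-YFP in HEK293 cells; Doses: single test compound dose, 3 µM nominal, 0.3% DMSO; Timing: dye loading 1 h at 37 °C, then 30 min room temperature; Technique: intracellular calcium fluorescence with Fluo-8; Benchmarks: high carbachol 87 µM, low DMSO alone.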
OX1R antag-2: antagonists of human orexin 1 receptor (OX1R); OX1R-expressing cells, FRET antagonist read-out; inhibition, % at 6.6 µM; actives 1.8% (n = 330,000); in the data active = inhibition mostly above about 38%, no sharp cut-off; inactive = mostly below about 40%;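 also: 0% = agonist challenge alone and 100% = reference antagonist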
CHO parental Ca: ATP-evoked calcium signal inhibitors, parental CHO, primary screen, counter-screen for OX1R antagonist project, cell-based, fluorescence, Fluo-8 calcium dye; parental CHO-K1, ATP-induced calcium, Fluo-8 fluorescence; inhibition, % at 5.6 µM; actives 0.63% (n = 330,000);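 active = inhibition above that plate's mean sample inhibition plus 3 SD, cut at about 26% in these data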;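 also: 0% = ATP-challenged DMSO wells and 100% = DMSO wells without ATP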
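Test system: untransfected parental CHO cell line; also added: ATP stimulus; dosing: 5.6 µM, single dose; signal: calcium-sensitive Fluo-8 fluorescence; measure: percent inhibition of ATP-evoked calcium rise, normalized to controls; benchmarks: low control ATP plus DMSO, high control DMSO only; replication: one well per compound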
Active calls of the source: *; x = no result shown. Hits are enriched below; roughly 2.5% of the tested compounds scored in any of these assays.

SMILES	OX1R antag-1	TRPML3 ag	zfTRPN1 agonist	OX1R antag-2	CHO parental Ca
COc1ccc2[nH]c3c(c2c1)CCN1C(=O)N([C@@H](C)C(=O)NCc2c(F)cccc2Cl)C(=O)[C@]31C	-10.2	x	x	23.9	-10.5
COC(=O)N/N=C/c1cc(OC)c(O)c([N+](=O)[O-])c1	-17.5	0.5	-0.3	51.3*	-4.5
Cn1nc(C(=O)OCC(=O)c2ccccc2)c2ccccc2c1=O	-17.0	x	x	3.7	-24.7
Cc1noc(C)c1C(=O)OCC(=O)Nc1ccc(N2CCOCC2)cc1	-4.2	x	x	-0.6	3.0
O=C(Nc1ccncc1)c1ccc(Cl)c(S(=O)(=O)N2CCc3ccccc32)c1	34.3	x	x	49.6*	43.7*
COc1cc(Nc2ccccc2Cl)c([N+](=O)[O-])nc1[N+](=O)[O-]	-8.3	0.2	0.2	41.2*	-16.0
O=C(/C=C/c1ccc(Cl)c([N+](=O)[O-])c1)Nc1ccc(NC(=O)c2ccco2)cc1	x	1.1	0.3	x	x
Cc1c(NS(=O)(=O)c2cc(C(=O)OCC(=O)N3CCC(C)CC3)ccc2Cl)c(=O)n(-c2ccccc2)n1C	-10.7	-0.1	-1.2	4.9	-9.7
COC(=O)c1cn(NC(=O)Cc2ccc(OC)c(OC)c2)c(=O)c2ccccc12	-8.1	0.6	-0.1	47.8*	-13.3
O=C(Nc1ccc(CN2CCOCC2)cc1)c1ccc(Cl)cc1	-14.3	x	x	3.0	-15.1
COc1ccc(OC)c(NC(=O)CN2C(=O)COc3ccc(C)cc32)c1	-26.1	x	x	19.4	-12.4
Cc1nc2c(-c3ccc(F)cc3)cnn2c2c1CCC2	0.6	0.7	0.0	54.5*	-13.4
COc1ccc(-c2cn[nH]c2-c2ccc(OCc3ccc([N+](=O)[O-])cc3)cc2O)cc1OC	5.2	0.1	0.1	29.9	-5.8
O=C(Nc1ccccc1)c1nc[nH]c1C(=O)NCc1ccccc1	-14.7	x	x	10.1	2.8
CCC(CO)[n+]1c(C)cc(/C=C2\Sc3ccccc3N2Cc2ccccc2)cc1C (stereo not given)	17.2	1.6	0.9	15.1	41.4*
COc1ccc(CCNC(=O)CC(=O)N/N=C/c2ccc(C(=O)O)cc2)cc1OC	-19.4	x	x	9.4	-6.7
CC(O)CNc1ccc(-c2nn(C)c(=O)c3ccccc23)cc1[N+](=O)[O-] (stereo not given)	-25.0	0.1	-0.9	33.1	-12.3
CC1=NN(c2ccccc2)C(=O)/C1=C\C=C1\N(C)c2ccccc2C1(C)C	49.9*	5.0	15.2	33.1	23.6
O=C(N/N=C/c1ccc([N+](=O)[O-])o1)C(O)c1ccccc1 (stereo not given)	-2.9	0.8	3.4	36.2*	-6.8
CCC(C)N(C(=O)COC(=O)CNC(=O)c1sc2ccccc2c1Cl)C1CCS(=O)(=O)C1 (stereo not given)	-28.1	x	x	5.1	-19.2
C#CCNC(=O)C1=C[C@@H](c2ccc(C#C)cc2)C[C@@H](OCc2ccc(CO)cc2)O1	-8.9	x	x	32.5	-2.3
CC(=O)Nc1ccc(S(=O)(=O)NC2(C(F)(F)F)C(=O)Nc3c2c(=O)[nH]c(=O)n3Cc2ccco2)cc1 (stereo not given)	-6.8	0.8	1.1	5.0	4.0
O=C(Nc1ccccc1N1CCOCC1)c1ccc([N+](=O)[O-])s1	-32.1	x	x	30.9*	-19.1
Cc1ccc(OCC(=O)Nc2ccc([N+](=O)[O-])cn2)cc1C	-7.5	-0.3	-0.1	17.8	41.6*
CCCn1c(O)c(N=NC(=O)CNC(=O)c2cccnc2)c2ccccc21	-1.5	x	x	46.7	-20.3
SMILES	OX1R antag-1	TRPML3 ag	zfTRPN1 agonist	OX1R antag-2	CHO parental Ca
O=C(O)C(Cc1c[nH]c2ccccc12)NS(=O)(=O)c1cccc2nsnc12 (stereo not given)	-6.4	1.0	0.5	61.0*	-6.0
O=C1CSc2ccc(C(=O)Nc3cccc(S(=O)(=O)Nc4ccc(Br)cc4)c3)cc2N1	-2.7	0.4	0.7	15.1	33.9*
CCOc1ccc(N(Cc2nnc3n2CCCCC3)C(=O)Nc2cccc(C)c2)cc1	-19.9	0.6	1.4	4.1	-2.2
COc1cc(-c2nnc(COC(=O)CSc3cc(C)c4ccccc4n3)o2)cc(OC)c1OC	9.5	0.0	1.7	70.2*	-17.8
Cc1ccccc1NC(=O)c1ccc(NC(=O)C2CC(=O)OC23CCCCC3)cc1 (stereo not given)	x	0.5	1.7	x	x
COc1ccc(N(CC(=O)NCCC2=CCCCC2)S(=O)(=O)c2ccccc2)c(OC)c1	-31.0	-0.5	-2.9	61.9*	-36.9
Cc1ccc(OCCN2CCN(c3ncnc4sc(C)c(C)c34)CC2)cc1	-5.1	2.5	3.9	43.8*	4.4
O=C(c1ccc([N+](=O)[O-])cc1)N1CCN(C(=O)c2cccnc2)CC1	-14.5	x	x	53.2*	11.6
COC(=O)C1=C(C)N(Cc2cccnc2)C(=O)/C1=C\c1sccc1C	-39.1	-0.9	0.2	18.1	-13.3
O=C(c1ccc([N+](=O)[O-])s1)N1CCN(c2ccccn2)CC1	-5.1	x	x	45.8*	0.7
CC1CCCN(CCCNC(=O)C2CCC(CNS(=O)(=O)c3cccc4nsnc34)CC2)C1 (stereo not given)	0.9	x	x	48.2*	-7.4
O=C(CN1C(=O)C2CC=CCC2C1=O)Nc1nc2ccccc2s1 (stereo not given)	-17.5	1.2	0.8	13.8	-2.7
CC1C(=O)N(Cc2ccccc2F)c2ccccc2N1C(=O)c1c(F)cccc1F (stereo not given)	27.1	x	x	14.8	62.2*
CC(C)C(=O)N[C@@H]1c2ccccc2CC[C@@H]1OCc1ccccc1	-12.2	x	x	4.8	-16.5
O=[N+]([O-])c1ccc(/C=[N+](\[O-])CCO)o1	-13.6	0.8	0.3	47.0*	-7.3
Cn1c(Cl)nc2ccccc21	2.0	0.1	1.3	7.5	-8.5
Cc1ccc(N(CC(=O)Nc2c(C)cccc2C)S(C)(=O)=O)cc1	-16.7	x	x	17.9	-19.9
Cc1c(NS(=O)(=O)c2cccc3nsnc23)c(=O)n(-c2ccccc2)n1C	-12.1	0.2	-1.4	76.7*	-11.5
CC(c1ccccc1)N1C(=O)c2ccc(C(=O)Nc3ccccc3C(=O)O)cc2C1=O (stereo not given)	-12.8	x	x	69.8*	-1.6
COc1ccc(N2CCN(CCNS(=O)(=O)c3cccc4nsnc34)CC2)cc1	x	1.2	0.5	x	x
COc1cccc(NC(=O)Nc2nc(-c3ccc(OC)c(OC)c3)cs2)c1	73.3*	x	x	71.5*	71.4*
O=[N+]([O-])c1ccc(N2CCCCC2)nc1	-14.4	x	x	35.4	-29.9
CCN(CC)C(=O)c1cccc2nc3ccccc3nc12	-36.1	0.2	0.5	72.1*	-18.3
CCc1ccc(CN2CCCC(CNC(=O)c3cccc(OC)c3OC)C2)cc1 (stereo not given)	-33.0	x	x	-11.7	-15.0
